Test results: ChEMBL document CHEMBL1152250, “Novel and orally active 5-(1,3,4-oxadiazol-2-yl)pyrimidine derivatives as selective FLT3 inhibitors” (Bioorg Med Chem Lett, 2008)

Assays:
MOLM-13 [1] = assay: Antiproliferative activity against human MOLM13 cells after 72 hrs by WST-1 assay; assay type: functional; conditions: MOLM-13, 72 h
How it was run: (§1)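 Cells kept in RPMI1640 with 10% heat-inactivated FBS, 1% penicillin and 1% streptomycin, seeded in 96-well plates and exposed to test compounds for 72 h. Viability read with WST-1 reagent. GI50 is the mean ± SEM of three experiments.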

Liver microsomes = assay: Metabolic stability in human liver microsomes assessed as intrinsic clearance; assay type: ADME, Microsome
How it was run: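 Pooled human liver microsomes (0.2 mg protein/mL) with test compound at 0.1 or 1 μmol/L, 5 mmol/L NADPH, 100 mmol/L phosphate buffer pH 7.4, 6 mmol/L MgCl2 and 0.1 mmol/L EDTA. Cosolvent was DMSO (0.01 or 0.001 vol%) or methanol (1 vol%). Incubated at 37 °C for a fixed time, n = 1 or 2. Stopped with CH3CN containing internal standard and analysed by LC-MS or LC-MS/MS. Intrinsic clearance calculated from percent remaining.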

[2] = Antiproliferative activity against human HMC1 cells expressing FLT3-delta599 mutant after 72 hrs by WST-1 assay; assay type: functional; conditions: HMC1, 72 h; how it was run: as §1
[3] = Antiproliferative activity against human HMC1 cells expressing FLT-D835Y mutant after 72 hrs by WST-1 assay; assay type: functional; conditions: HMC1, 72 h; how it was run: as §1
[4] = Antiproliferative activity against human ML1 cells after 72 hrs by WST-1 assay; assay type: functional; conditions: ML1, 72 h; how it was run: as §1
MOLM-13 [5] = assay: Antitumor activity against human MOLM13 cells xenografted in SCID mouse assessed as minimal tumor volume ratio at 100 mg/kg, po bid treated for 5 days measured after 7 days relative to control; assay type: functional
How it was run: (§2)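 SCID mice bearing subcutaneous MOLM-13 xenografts, 5 per group, dosed orally b.i.d. for 5 days. […] is the mean tumour volume ratio, treated to control. Regression is the mean tumour volume relative to the initial volume on day 0. Mortality and body weight were also recorded.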

MOLM-13 [6] = assay: Antitumor activity against human MOLM13 cells xenografted in SCID mouse assessed as tumor volume ratio at 200 mg/kg, po bid treated for 5 days measured after 10 days relative to control; assay type: functional; how it was run: as §2
MOLM-13 [7] = assay: Antitumor activity against human MOLM13 cells xenografted in SCID mouse assessed as minimal regressive tumor volume ratio at 100 mg/kg, po bid treated for 5 days measured after 4 days relative to control; assay type: functional; how it was run: as §2
MOLM-13 [8] = assay: Antitumor activity against human MOLM13 cells xenografted in SCID mouse assessed as minimal regressive tumor volume ratio at 200 mg/kg, po bid treated for 5 days measured after 10 days relative to control; assay type: functional; how it was run: as §2
Mus musculus [9] = assay: Toxicity to human MOLM13 cells xenografted SCID mouse assessed as mortality at 50 mg/kg, po bid after 5 days; assay type: organism-based, MOLM-13; design: dose 50 mg/kg, route oral; conditions: in vivo, 120 h
How it was run: (§3)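 MOLM-13 cells implanted subcutaneously in SCID mice. Compound given orally twice daily for 5 days at 50, 100 or 200 mg/kg, alongside an untreated control group. Mortality was scored per dose group, together with tumor volume as treated/control ratio and relative to day-0 volume.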

Mus musculus [10] = assay: Toxicity to human MOLM13 cells xenografted SCID mouse assessed as mortality at 100 mg/kg, po bid after 5 days; assay type: organism-based, MOLM-13; design: dose 100 mg/kg, route oral; conditions: in vivo, 120 h; how it was run: as §3
Mus musculus [11] = assay: Toxicity to human MOLM13 cells xenografted SCID mouse assessed as mortality at 200 mg/kg, po bid after 5 days; assay type: organism-based, MOLM-13; design: dose 200 mg/kg, route oral; conditions: in vivo, 120 h; how it was run: as §3
MOLM-13 [12] = assay: Antitumor activity against human MOLM13 cells xenografted in po dosed SCID mouse assessed as tumor volume ratio administered bid for 5 days; assay type: functional, organism-based; how it was run: as §2
MOLM-13 [13] = assay: Antitumor activity against human MOLM13 cells xenografted in po dosed SCID mouse assessed as regression tumor volume ratio administered bid for 5 days; assay type: functional, organism-based; how it was run: as §2
Mus musculus [14] = assay: Toxicity to human MOLM13 cells xenografted SCID mouse assessed as body weight loss at 200 mg/kg, po bid after 5 days; assay type: organism-based, MOLM-13; design: dose 200 mg/kg, route oral; conditions: in vivo, 120 h; how it was run: as §2
[15] = target: T1, Receptor-type tyrosine-protein kinase FLT3 (Homo sapiens, UniProt P36888); assay: Inhibition of GST-tagged FLT3 by ELISA
T1 sequence (P36888 whole entry): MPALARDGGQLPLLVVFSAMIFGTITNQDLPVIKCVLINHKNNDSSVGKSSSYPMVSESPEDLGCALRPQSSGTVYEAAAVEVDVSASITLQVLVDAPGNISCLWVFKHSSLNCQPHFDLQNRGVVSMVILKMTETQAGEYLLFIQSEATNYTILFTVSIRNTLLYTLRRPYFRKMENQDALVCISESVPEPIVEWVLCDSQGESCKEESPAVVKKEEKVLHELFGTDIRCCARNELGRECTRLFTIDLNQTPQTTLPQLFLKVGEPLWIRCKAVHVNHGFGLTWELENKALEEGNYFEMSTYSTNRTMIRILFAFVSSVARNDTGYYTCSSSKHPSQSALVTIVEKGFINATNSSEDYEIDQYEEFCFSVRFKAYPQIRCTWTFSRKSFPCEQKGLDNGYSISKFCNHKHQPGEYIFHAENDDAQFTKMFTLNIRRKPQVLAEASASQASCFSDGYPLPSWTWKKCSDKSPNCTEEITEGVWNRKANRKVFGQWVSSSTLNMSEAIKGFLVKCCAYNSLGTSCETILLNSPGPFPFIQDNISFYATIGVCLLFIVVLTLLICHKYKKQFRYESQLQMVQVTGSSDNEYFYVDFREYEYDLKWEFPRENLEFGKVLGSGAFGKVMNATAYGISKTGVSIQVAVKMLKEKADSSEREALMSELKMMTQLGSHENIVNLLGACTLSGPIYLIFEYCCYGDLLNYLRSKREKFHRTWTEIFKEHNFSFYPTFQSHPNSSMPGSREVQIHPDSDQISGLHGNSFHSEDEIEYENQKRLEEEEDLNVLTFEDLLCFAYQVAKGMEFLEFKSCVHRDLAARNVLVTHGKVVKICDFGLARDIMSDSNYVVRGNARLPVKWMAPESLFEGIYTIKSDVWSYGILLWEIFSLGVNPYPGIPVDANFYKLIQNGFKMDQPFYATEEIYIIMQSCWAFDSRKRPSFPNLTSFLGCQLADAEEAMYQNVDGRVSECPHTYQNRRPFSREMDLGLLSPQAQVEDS

MOLM-13 [16] = assay: Antitumor activity against human MOLM13 cells xenografted in SCID mouse assessed as minimal tumor volume ratio at 50 mg/kg, po bid treated for 5 days measured after 7 days relative to control; assay type: functional; how it was run: as §2

In the case of `CCCNc1nc(NCCc2ccncc2)ncc1-c1nnc(CN2CCNCC2)o1`, the GI50 (MOLM-13 [1]) is reported as 29 nM, the clearance (Liver microsomes) is reported as 18.3 mL/min/kg and the GI50 [2] is reported as 74 nM. The GI50 [3] was 65 nM, the GI50 [4] was 9110 nM and the T/C (MOLM-13 [5]) was 0.1. For the same compound, the T/C (MOLM-13 [6]) was 0.006, the Ratio (MOLM-13 [7]) was 0.571 and the Ratio (MOLM-13 [8]) was 0.098. The Activity (Mus musculus [9]) was “Non-toxic”, the Activity (Mus musculus [10]) was “Non-toxic” and the Activity (Mus musculus [11]) was “Non-toxic”. For the same compound, the Activity (MOLM-13 [12]) was “Dose-dependent effect”, the Activity (MOLM-13 [13]) was “Dose-dependent effect” and the Activity (Mus musculus [14]) was “Non-toxic”.

`c1ccc(Nc2nc(NCCc3ccncn3)ncc2-c2nnc(C3CC3)o2)cc1` showed a GI50 (MOLM-13 [1]) of 775 nM and a clearance (Liver microsomes) of 73.3 mL/min/kg.

Work on `CNc1nc(NCCc2ccncc2)ncc1-c1nnc(CN2CCN(C)CC2)o1` yielded a GI50 (MOLM-13 [1]) of 262 nM and a clearance (Liver microsomes) of 1.67 mL/min/kg.

With `Cc1cc(CCNc2ncc(-c3nnc(C4CC4)o3)c(Nc3ccccc3)n2)ccn1` the GI50 (MOLM-13 [1]) was 137 nM and the clearance (Liver microsomes) was 367 mL/min/kg.

Compound `Oc1ccc(CCNc2ncc(-c3nnc(C4CC4)o3)c(Nc3ccccc3)n2)cc1` has a GI50 (MOLM-13 [1]) of 44 nM and a clearance (Liver microsomes) of 85 mL/min/kg.

With `CCCNc1nc(NCCc2ccncc2)ncc1-c1nnc(CN2CCN(C)CC2)o1` the GI50 (MOLM-13 [1]) was 19 nM, the clearance (Liver microsomes) was 81.7 mL/min/kg and the GI50 [2] was 37 nM. For the same compound, the GI50 [3] was 31 nM, the GI50 [4] was greater than 10000 nM and the Activity (Mus musculus [9]) was “Non-toxic”. The Activity (Mus musculus [14]) was “Non-toxic”.

Work on `FCCCNc1nc(NCCc2ccncc2)ncc1-c1nnc(CN2CCNCC2)o1` yielded a GI50 (MOLM-13 [1]) of 99 nM and a clearance (Liver microsomes) of 1.67 mL/min/kg.

In the case of `CS(=O)(=O)CCNc1nc(NCCc2ccncc2)ncc1-c1nnc(C2CC2)o1`, the IC50 [15] is reported as 515 nM and the GI50 (MOLM-13 [1]) is reported as 588 nM.

Compound `CCNc1nc(NCCc2ccncc2)ncc1-c1nnc(CN2CCN(C)CC2)o1` has a GI50 (MOLM-13 [1]) of 102 nM, a clearance (Liver microsomes) of 45 mL/min/kg and a GI50 [2] of 114 nM. The GI50 [3] was 63 nM, the GI50 [4] was greater than 10000 nM and the T/C (MOLM-13 [16]) was 0.24. For the same compound, the Activity (Mus musculus [9]) was “Non-toxic” and the Activity (Mus musculus [14]) was “Non-toxic”.

With `Oc1cc(CCNc2ncc(-c3nnc(C4CC4)o3)c(Nc3ccccc3)n2)ccn1` the GI50 (MOLM-13 [1]) was 113 nM and the clearance (Liver microsomes) was 41.7 mL/min/kg.

Compound `Cc1ccccc1Nc1nc(NCCc2ccncc2)ncc1-c1nnc(C2CC2)o1` has an IC50 [15] of 134 nM, a GI50 (MOLM-13 [1]) of 40 nM and a clearance (Liver microsomes) of 217 mL/min/kg.

With `CCCNc1nc(NCCc2ccncc2)ncc1-c1nnc(CN2CCC(N)CC2)o1` the GI50 (MOLM-13 [1]) was 74 nM and the clearance (Liver microsomes) was 50 mL/min/kg.

In the case of `CCCNc1nc(NCCc2cccs2)ncc1-c1nnc(C)o1`, the IC50 [15] is reported as 373 nM.

With `CCCNc1nc(NCCc2ccncc2)ncc1-c1nnc(CNCCN(C)C)o1` the GI50 (MOLM-13 [1]) was 78 nM and the clearance (Liver microsomes) was 50 mL/min/kg.

Work on `CNc1nc(NCCc2ccncc2)ncc1-c1nnc(C2CC2)o1` yielded an IC50 [15] of 35 nM, a GI50 (MOLM-13 [1]) of 139 nM and a clearance (Liver microsomes) of 20 mL/min/kg.

Compound `CCCNc1nc(NCCc2ccncc2)ncc1-c1nnc(CN2CCN(CCO)CC2)o1` has a GI50 (MOLM-13 [1]) of 57 nM and a clearance (Liver microsomes) of 50 mL/min/kg.

For `CCCNc1nc(NCCc2ccncc2)ncc1-c1nnc(CN2CCOCC2)o1`, the GI50 (MOLM-13 [1]) was 43 nM and the clearance (Liver microsomes) was 167 mL/min/kg.

`OCCNc1nc(NCCc2ccncc2)ncc1-c1nnc(C2CC2)o1` showed an IC50 [15] of 63 nM, a GI50 (MOLM-13 [1]) of 123 nM and a clearance (Liver microsomes) of 20 mL/min/kg.

Compound `N#Cc1cc(CCNc2ncc(-c3nnc(C4CC4)o3)c(Nc3ccccc3)n2)ccn1` has a GI50 (MOLM-13 [1]) of 10000 nM.
